The values that follow come from ChEMBL document CHEMBL4513216, “Probing the Open Global Health Chemical Diversity Library for Multistage-Active Starting Points for Next-Generation Antimalarials” (ACS Infect Dis, 2020).

The nature of the data set: Toxicity liver stage against HepG2, at 10uM. The format is cell-based. The arrangement: test concentration 10 uM, cell line HepG2-A16-CD81EGFP. Conditions: human, HepG2-A16-CD81EGFP cells; read-out: INHIBITION
Put shortly: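 Uninfected HepG2-A16-CD81EGFP cells, 3 × 10^3 per well, 1536-well, plated on prespotted compound at 10 μM final, parasite-free screening media added to match infected plates; puromycin 10 μM positive, DMSO 0.5% negative; run in parallel with 48 h PbLuc assay at 37 °C, 5% CO2; viability by CellTiter-Glo luminescence, normalized to controls.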
On to `CCOc1nn(CC)cc1-c1nnc(SCc2ccccn2)n1C`, for which the cytotoxicity at 10 µM is -2.95%.

On to `COc1ccc(F)cc1S(=O)(=O)N1CCN(CCn2ccnc2)CC1`, for which the cytotoxicity at 10 µM is -7.72%.

As for `Cn1cc(CN2CC3(CCN(Cc4ccsc4)C3)C2)cn1`, the cytotoxicity at 10 µM is -0.182%.

Take `CCS(=O)(=O)N1CC[C@H]2O[C@H](c3nc(C)no3)CC[C@H]21`: the cytotoxicity at 10 µM stood at 6.73%.

As for `CCCOC1Sc2nnc(C)n2N=C1c1ccccc1` (configuration not stated), the cytotoxicity at 10 µM came out at 1.57%.

Take `CC(=O)N1CCCC1CCc1ccc(Cl)nn1` (configuration not stated): the cytotoxicity at 10 µM was determined as 3.39%.

Regarding `Cc1nc(CN2CCCC(c3cnccn3)C2)cs1` (configuration not stated), the cytotoxicity at 10 µM is -4.18%.

For the compound `Cn1nc(C2CC2)cc1C(=O)N1CCC(c2nnsc2S(C)(=O)=O)CC1`, the cytotoxicity at 10 µM was -0.81%.

Consider `COc1ccc2c(c1)C(=O)NC1(CC2)CCN(Cc2ccccn2)C1` (configuration not stated), for which the cytotoxicity at 10 µM stood at 4.51%.

`CN(C1CCCN(c2ccccn2)C1)S(=O)(=O)N1CCOCC1` (configuration not stated): the cytotoxicity at 10 µM was determined as 8.09%.

As to `O=C(c1ccc(=O)[nH]n1)N1CCCC1C1CCCC1` (configuration not stated), the cytotoxicity at 10 µM is -7.09%.

Regarding `NC(=O)N1CCC(NCc2cc(C(F)(F)F)ccc2Cl)CC1`, the cytotoxicity at 10 µM was -0.651%.

Regarding `O=C(CCc1nnc(-c2ccccc2)o1)N1CCCC1c1ccccn1` (configuration not stated), the cytotoxicity at 10 µM is -5.82%.

Turning to `CCc1nnc(CN2CCc3ccc(S(N)(=O)=O)cc32)o1`, the cytotoxicity at 10 µM is 1.41%.

`COC(=O)c1ccoc1CN(C)CC(=O)NC1CCS(=O)(=O)C1` (configuration not stated): the cytotoxicity at 10 µM was -14.2%.

Turning to `Cc1cc(S(=O)(=O)N2CCOCC2C#N)ccc1F` (configuration not stated), the cytotoxicity at 10 µM turned out to be 57.3%.

`Cc1noc(C)c1CCCNC(=O)Nc1cccc([S+](C)[O-])c1` (configuration not stated): the cytotoxicity at 10 µM is -0.595%.

As to `CC(C)c1nc2cc(NC(=O)Cn3ccc(=O)[nH]c3=O)ccc2o1`, the cytotoxicity at 10 µM was determined as 1.73%.

`CC(NC(=O)N1CCc2ccccc21)c1nncn1C` (configuration not stated): the cytotoxicity at 10 µM is -5.3%.

As for `COc1cc(C(C)NCc2c[nH]nc2C)ccc1OCCO` (configuration not stated), the cytotoxicity at 10 µM was -7.47%.

Turning to `Cc1cccc(OC(C)C(=O)NCC2(N(C)C)CCCC2)c1` (configuration not stated), the cytotoxicity at 10 µM was -13.4%.

As to `COCC(NC(=O)c1ccoc1C)c1cccc(C(F)(F)F)c1` (configuration not stated), the cytotoxicity at 10 µM is -5.95%.

As for `O=C(NCCN1CCOCC1)N(CCCO)C1CCCc2ccccc21` (configuration not stated), the cytotoxicity at 10 µM is -9.69%.

In the case of `COc1ccc(CNC(=O)NC(C)(CO)C2CC2)c(C(F)(F)F)c1` (configuration not stated), the cytotoxicity at 10 µM is 8.48%.

In the case of `O=C(NCCCOCc1ccco1)c1cccnc1N1CCOCC1`, the cytotoxicity at 10 µM was -8.5%.

For `N#Cc1nccnc1N1CCC(c2nc(C(F)(F)F)c[nH]2)CC1`, the cytotoxicity at 10 µM was 4.25%.

In the case of `COCCCNC(=O)Nc1cccc2ncccc12`, the cytotoxicity at 10 µM was -4.84%.

In the case of `NC(=O)CCn1ccc(NC(=O)C2(c3ccc(F)cc3)CCC2)n1`, the cytotoxicity at 10 µM was -1.03%.

For `CCn1c(C)cc(C(=O)NCc2ccc(CS(C)(=O)=O)cc2)c1C`, the cytotoxicity at 10 µM is -16.9%.

In the case of `Cc1cccc(C(=O)N2CCCC2c2c(C)n[nH]c2C)c1` (configuration not stated), the cytotoxicity at 10 µM amounted to 8.58%.

For `CC(=O)NCCCSCCOc1cccc(C#N)c1`, the cytotoxicity at 10 µM came out at 11.4%.

In the case of `CCc1nnsc1C(=O)N1CCN(CC(O)CC)CC1` (configuration not stated), the cytotoxicity at 10 µM is -6.06%.

As to `COc1c(C)cnc(CN(C)C(=O)c2cccc(NC(N)=O)c2)c1C`, the cytotoxicity at 10 µM is -8.94%.

Consider `COc1cccc(F)c1C(C)NC(=O)NCc1cc(C(C)C)no1` (configuration not stated), for which the cytotoxicity at 10 µM stood at 4.25%.

Consider `CNS(=O)(=O)c1ccc(CNC(=O)N(C)CC(C)C)cc1`, for which the cytotoxicity at 10 µM amounted to 1.08%.

With `CNC(=O)c1ccc(S(=O)(=O)NCCc2ccccn2)cc1`, the cytotoxicity at 10 µM was -14.3%.

As to `c1ccc2sc(NCC3(N4CCOCC4)CCSC3)nc2c1` (configuration not stated), the cytotoxicity at 10 µM amounted to 0.375%.

For the compound `O=C(c1c(F)cc(Br)cc1F)N1CCc2cnccc21`, the cytotoxicity at 10 µM was -10.1%.

Consider `CCc1noc(CN(CC(=O)N2CCCCC2)c2cccc(C)c2)n1`, for which the cytotoxicity at 10 µM was -6.61%.

As for `CCc1nc(CNc2ccc(F)c(F)c2)no1`, the cytotoxicity at 10 µM stood at 5.49%.

For the compound `O=C(NC1CC1)[C@@H]1CCO[C@@H]2CCN(Cc3ccco3)C[C@H]21`, the cytotoxicity at 10 µM was -86.6%.

In the case of `CC(C)Nc1ncnc2c1CCN(C(=O)CC1CCCC1)CC2`, the cytotoxicity at 10 µM is -81.5%.

Consider `CC(=O)N1CC[C@H]2OCC[C@@H](C(=O)NCc3ccco3)[C@@H]2C1`, for which the cytotoxicity at 10 µM is -77.4%.

Turning to `CC(C)c1cc(C2CCCN2C(=O)CN2C(=O)OC(C)(C)C2=O)no1` (configuration not stated), the cytotoxicity at 10 µM was -7.71%.

As for `Cc1cccc(CC(=O)N2CCCC(N(C)CCCN(C)C)C2)c1` (configuration not stated), the cytotoxicity at 10 µM is -0.655%.

On to `COc1cc(CN2CCCC(Nc3cccc(F)c3)C2)cc(Cl)c1O` (configuration not stated), for which the cytotoxicity at 10 µM is -0.476%.

On to `CC(CO)CN(Cc1ccccc1)Cc1cnc2ccccc2n1` (configuration not stated), for which the cytotoxicity at 10 µM is 6.6%.

As to `COc1cc(C)cc(C(C(=O)O)N(C)Cc2ccon2)c1OC` (configuration not stated), the cytotoxicity at 10 µM is -3.41%.

As to `COc1ccc(F)c(-c2nccn2CCN2CCCC2)c1`, the cytotoxicity at 10 µM was -11.8%.

Consider `Cc1ccccc1N1CCN(C(=O)Cc2ccc3c(c2)OCO3)CC1=O`, for which the cytotoxicity at 10 µM was 6.17%.

In the case of `CCCc1nc(C(=O)N2CCN(S(=O)(=O)CC)CC2)cs1`, the cytotoxicity at 10 µM is -14.5%.

For the compound `CCN1C[C@@H](C(=O)O)[C@H](c2cccc(OC)c2)C1`, the cytotoxicity at 10 µM is -19%.

On to `COc1ncc(CN2CCC3(CCCN(CC4CCC4)C3)C2)cn1` (configuration not stated), for which the cytotoxicity at 10 µM was -1.95%.

As to `c1cn(CCn2cnnc2)c(-c2cc3n(n2)CCCNC3)n1`, the cytotoxicity at 10 µM was -0.309%.

As to `CCC[C@H]1CN(C2CCOCC2)C[C@@H]1NC(=O)CCn1ccnc1C`, the cytotoxicity at 10 µM was found to be 5.78%.

On to `CC(c1nccs1)N(C)C(=O)c1cc(CN(C)Cc2ccccc2)on1` (configuration not stated), for which the cytotoxicity at 10 µM amounted to 12.2%.

For `Cc1nc2c(c(NCC(c3cccnc3)N3CCOCC3)n1)CCNC2` (configuration not stated), the cytotoxicity at 10 µM is -11.1%.

Turning to `CSCCC1c2nc[nH]c2CCN1Cc1[nH]c2ccc(F)cc2c1C` (configuration not stated), the cytotoxicity at 10 µM is -5.65%.

Regarding `COCCN(Cc1ccccn1)C(=O)C1CCCCCN1C` (configuration not stated), the cytotoxicity at 10 µM turned out to be 6.32%.

On to `Cc1cc2[nH]cc(C(=O)N3CCCCC3c3ccc(F)cc3)c(=O)n2n1` (configuration not stated), for which the cytotoxicity at 10 µM stood at 4.19%.

`CCc1cnc(N2CCCC(CCC(N)=O)C2)nc1` (configuration not stated): the cytotoxicity at 10 µM amounted to 2.25%.

For the compound `CCc1nnc(CN2CCC3(CC2)Nc2ccccc2NC3=O)o1`, the cytotoxicity at 10 µM is -6.96%.

As for `Cc1ccc2c(c1)OC(C)(C)CC2NC(=O)C1CCN(C)CC1` (configuration not stated), the cytotoxicity at 10 µM was -1.71%.

On to `CN(Cc1ccc(-n2cncn2)cc1)Cc1ncc[nH]1`, for which the cytotoxicity at 10 µM was determined as 4.67%.

As for `COCCN1CCC2(CCC1=O)CN(C1CCOCC1)CCN2C` (configuration not stated), the cytotoxicity at 10 µM worked out at 0.0227%.

Take `CCN(Cc1noc(C)n1)C(=O)CC1C(=O)NCCN1CC(C)(C)C` (configuration not stated): the cytotoxicity at 10 µM came out at 2.78%.

Turning to `Cn1nccc1C(=O)N1CCC(n2cc(-c3ccsc3)nn2)CC1`, the cytotoxicity at 10 µM was -3.44%.

Turning to `O=C(c1ccsc1)N1C[C@@H](CN2CCCC2)[C@@H](CO)C1`, the cytotoxicity at 10 µM stood at 15.2%.

On to `COc1ccccc1OCc1cc(C(=O)N2CC=CC2C(C)C)n[nH]1` (configuration not stated), for which the cytotoxicity at 10 µM is -2.72%.

`Cc1cccc(CN2CCc3c(nc(N4CCCCC4C)[nH]c3=O)C2)n1` (configuration not stated): the cytotoxicity at 10 µM was -0.336%.

For the compound `Cc1cc(C(=O)N2CCCC(C)C2)ccc1NCc1nc(C(C)C)no1` (configuration not stated), the cytotoxicity at 10 µM is -9.84%.

For `CNC(=O)c1ccc(C(=O)N2CCCC(n3ccnc3)C2)cn1` (configuration not stated), the cytotoxicity at 10 µM is -8.89%.

In the case of `CCCOCC(=O)NS(=O)(=O)c1ccc2c(c1)OCCO2`, the cytotoxicity at 10 µM was -6.46%.

Consider `CSc1nccn1-c1cccc(C(=O)NCC(F)(F)F)c1`, for which the cytotoxicity at 10 µM was -0.312%.

For the compound `CCOC(=O)c1sc2ccsc2c1CNC(=O)C(C)OC` (configuration not stated), the cytotoxicity at 10 µM is -4.07%.

Consider `Cc1noc(Cl)c1CC(=O)N1CCC(Nc2cccnn2)CC1`, for which the cytotoxicity at 10 µM was -4.72%.

As to `CCn1cc(NC(=O)C2CCN(Cc3noc(C4CC4)n3)CC2)cn1`, the cytotoxicity at 10 µM was -1.41%.

In the case of `CCc1noc(CN2CCCC(Cn3nc(C)nc3C)C2)n1` (configuration not stated), the cytotoxicity at 10 µM was -6.31%.

As for `CCC(C)(C)NC(=O)CN(C)C(c1cccc(F)c1)c1ccccn1` (configuration not stated), the cytotoxicity at 10 µM was -3.15%.

For the compound `CC(=O)NCCc1ccc(C(=O)N2CCCC2c2cnn(C)c2)cc1` (configuration not stated), the cytotoxicity at 10 µM is -4.74%.

Consider `Cc1nc(-c2ccccc2)sc1C(=O)NCCNc1ncccn1`, for which the cytotoxicity at 10 µM stood at 0.273%.

`COCCCNC(=O)CN(C)C(=O)c1cc(C)sc1C`: the cytotoxicity at 10 µM was -2.58%.

Take `NC(=O)c1csc(C(=O)N2CCCCC2Cn2cccn2)c1` (configuration not stated): the cytotoxicity at 10 µM was -3.56%.

As to `O=C(C1CCCCN1Cc1nc(-c2ccco2)no1)N1CCCC1` (configuration not stated), the cytotoxicity at 10 µM is -4.64%.

In the case of `O=C(NCCn1ccnc1)N1CCCC1c1ccsc1` (configuration not stated), the cytotoxicity at 10 µM was -6.05%.

Turning to `CCC1CN(c2nnc(C)c(C)c2C#N)CCO1` (configuration not stated), the cytotoxicity at 10 µM is -0.678%.

As for `Cc1nnc(N2CCOC(Cn3cccn3)C2)c(C#N)c1C` (configuration not stated), the cytotoxicity at 10 µM is -8.47%.

`C=C(Cl)CN1CCC(C(=O)c2cc(F)ccc2F)CC1`: the cytotoxicity at 10 µM was -7.26%.

For the compound `Cn1cc([C@@H]2CN(S(=O)(=O)c3ccccc3F)C[C@H]2N)c2ccncc21`, the cytotoxicity at 10 µM was found to be 6.13%.

Turning to `CN1CCC2(CC1)CN(C(=O)c1cnccn1)Cc1ccccc12`, the cytotoxicity at 10 µM is -82.2%.

On to `Cc1nc(CO[C@H]2CN(Cc3cccs3)[C@@H]3COC[C@H]23)cs1`, for which the cytotoxicity at 10 µM was -2.19%.

On to `Cc1cnc(N2CC[C@@H]3O[C@@H](COCC(=O)N(C)C)CC[C@@H]32)nc1`, for which the cytotoxicity at 10 µM was determined as 0.0508%.

Take `CN1CCN(CCO)C(=O)C12CCN(Cc1ccsc1)CC2`: the cytotoxicity at 10 µM came to 3.66%.

`CCn1ncc2c1CN(C(=O)Cc1ccccn1)CC2COC` (configuration not stated): the cytotoxicity at 10 µM was -70.7%.

`Cc1oncc1C(=O)N1CC[C@H]2[C@@H]1CCC(=O)N2c1cccnc1`: the cytotoxicity at 10 µM was -76.3%.

Turning to `O=S(=O)(C1CC1)N1CC[C@]2(C[C@@H](Oc3ncccc3F)CO2)C1`, the cytotoxicity at 10 µM was -74.1%.

As to `Cc1cc(C(=O)N2C[C@@H]3CC[C@H]2CN(C)C3)ccc1Cl`, the cytotoxicity at 10 µM was -8.23%.
